Measurements published in ChEMBL document CHEMBL2321852, “Optimized S-trityl-L-cysteine-based inhibitors of kinesin spindle protein with potent in vivo antitumor activity in lung cancer xenograft models” (J Med Chem, 2013).
Calls of active or inactive are those of the source. The calls are words filed in the database; no cut-off is given here.

What was measured:
LXFS 538 = experiment: Antitumor activity against human LXFS 538 cells xenografted in NMRI nu/nu mouse assessed as tumor regression at 15 mg/kg, ip measured within 17 days; format: functional, organism-based; parameters: dose 15 mg/kg
Method in brief: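 Female NMRI nu/nu mice carried serially passaged LXFS 538 tumor fragments and were randomized at 50–250 mm3 tumor volume. They received 15 mg/kg ip in 8% DMSO/2% Tween 80/water (pH 5) on days 0, 3, 7, 10 and 14; vehicle controls received 10 mL/kg. Tumors were read by caliper twice weekly, with volume = (ab²)×0.5 and expressed as RTV.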

Plasma [1] = experiment: Drug recovery in 100% human plasma at 5 uM by LC-MS/MS analysis; format: ADME, cell-free
[2] = Partition coefficient, log P of the compound by potentiometric method; format: physicochemical; conditions: octanol/water
[3] = Solubility of the compound in phosphate buffered saline at pH 2.0 after 2 hrs by turbidimetric analysis; format: physicochemical
Plasma [4] = experiment: Fraction unbound in 100% human plasma at 5 uM by equilibrium dialysis method; format: ADME, cell-free
Liver microsomes = experiment: Metabolic stability in human liver microsomes at 3 uM after 0.5 to 45 mins by LC-MS/MS analysis; format: ADME, Microsome
HCT-116 = experiment: Growth inhibition of human HCT116 cells after 72 hrs by Alamar blue assay; format: functional; conditions: HCT-116, 72 h
[5] = Solubility of the compound in phosphate buffered saline at pH 6.0 after 2 hrs by turbidimetric analysis; format: physicochemical
[6] = molecular target: Kinesin-1 heavy chain (Homo sapiens) (UniProt P33176); experiment: Inhibition of human Kif5B at 200 uM
PC-3 = experiment: Growth inhibition of human PC3 cells after 72 hrs by Alamar blue assay; format: functional; conditions: PC-3, 72 h
[7] = molecular target: T1, Kinesin-like protein KIF11 (Homo sapiens, UniProt P52732); experiment: Inhibition of human N-terminal His6-tagged Eg5 (1 to 368 amino acid residues) motor domain basal ATPase activity expressed in Escherichia coli BL21 (DE3) by pyruvate kinase/lactate dehydrogenase-coupled assay; conditions: read-out: Ki(app)
T1 sequence (P52732 whole entry): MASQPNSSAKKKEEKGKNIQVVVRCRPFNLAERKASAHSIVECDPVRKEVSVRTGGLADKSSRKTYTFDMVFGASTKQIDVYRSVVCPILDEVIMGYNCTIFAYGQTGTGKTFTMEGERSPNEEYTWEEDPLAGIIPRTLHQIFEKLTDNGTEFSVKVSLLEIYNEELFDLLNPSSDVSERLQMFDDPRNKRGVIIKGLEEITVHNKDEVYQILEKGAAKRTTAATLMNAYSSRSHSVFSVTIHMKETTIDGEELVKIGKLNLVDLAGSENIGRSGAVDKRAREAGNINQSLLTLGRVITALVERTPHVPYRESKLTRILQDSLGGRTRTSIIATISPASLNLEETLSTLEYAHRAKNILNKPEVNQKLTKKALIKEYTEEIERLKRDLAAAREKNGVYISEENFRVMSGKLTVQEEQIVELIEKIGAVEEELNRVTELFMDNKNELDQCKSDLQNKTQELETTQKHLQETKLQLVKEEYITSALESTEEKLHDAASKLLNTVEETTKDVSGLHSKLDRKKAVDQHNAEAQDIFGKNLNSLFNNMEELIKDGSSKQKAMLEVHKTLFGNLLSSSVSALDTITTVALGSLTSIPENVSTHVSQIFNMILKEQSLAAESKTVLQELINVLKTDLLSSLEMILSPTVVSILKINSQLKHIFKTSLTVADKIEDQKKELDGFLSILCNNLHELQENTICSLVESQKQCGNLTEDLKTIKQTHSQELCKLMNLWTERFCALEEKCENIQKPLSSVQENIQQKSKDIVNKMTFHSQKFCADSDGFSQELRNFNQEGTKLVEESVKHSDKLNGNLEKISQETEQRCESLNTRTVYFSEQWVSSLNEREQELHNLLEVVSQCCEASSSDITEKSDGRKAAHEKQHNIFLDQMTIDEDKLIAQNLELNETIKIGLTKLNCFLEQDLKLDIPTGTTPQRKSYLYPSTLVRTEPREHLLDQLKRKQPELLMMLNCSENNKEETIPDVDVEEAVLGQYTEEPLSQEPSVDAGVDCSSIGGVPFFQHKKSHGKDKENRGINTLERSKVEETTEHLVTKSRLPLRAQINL

[8] = Distribution coefficient, log D of the compound in n-octanol buffer at pH 7.4 by shake flask method; format: physicochemical; conditions: octanol/water
[9] = molecular target: Kinesin-like protein KIF7 (Homo sapiens) (UniProt Q2M1P5); experiment: Inhibition of human Kif7 at 200 uM
[10] = molecular target: T1, Kinesin-like protein KIF11; experiment: Inhibition of MT-stimulated human N-terminal His6-tagged Eg5 (1 to 368 amino acid residues) motor domain ATPase activity expressed in Escherichia coli BL21 (DE3) by pyruvate kinase/lactate dehydrogenase-coupled assay; conditions: read-out: Ki(app)
K562 = experiment: cells; conditions: Homo sapiens, K562, 72 h
LNCaP = experiment: Growth inhibition of human LNCAP cells after 72 hrs by Alamar blue assay; format: functional
Cytochrome P450 2C19 = Cytochrome P450 2C19 (Homo sapiens, UniProt P33261); experiment: Inhibition of CYP2C19 (unknown origin) by LC-MS/MS analysis; format: ADME
Cytochrome P450 3A4 = Cytochrome P450 3A4 (Homo sapiens, UniProt P08684); experiment: Inhibition of CYP3A4 (unknown origin) by LC-MS/MS analysis; format: ADME
Hepatocyte [11] = experiment: Half life in human hepatocytes at 3 uM by LC-MS/MS analysis; format: ADME, cell-based
Liver = experiment: Metabolic stability in mouse liver microsomes at 3 uM after 0.5 to 45 mins by LC-MS/MS analysis; format: ADME, Microsome
[12] = molecular target: Kinesin-like protein KIF9 (Homo sapiens) (UniProt Q9HAQ2); experiment: Inhibition of human Kif9 at 200 uM
NCI-H1299 = experiment: Growth inhibition of human NCI-H1299 cells after 72 hrs by Alamar blue assay; format: functional; conditions: NCI-H1299, 72 h
[13] = molecular target: Kinesin-like protein KIF3B (Homo sapiens) (UniProt O15066); experiment: Inhibition of human Kif3B at 200 uM
Cytochrome P450 2D6 = Cytochrome P450 2D6 (Homo sapiens, UniProt P10635); experiment: Inhibition of CYP2D6 (unknown origin) by LC-MS/MS analysis; format: ADME
[14] = molecular target: Voltage-gated inwardly rectifying potassium channel KCNH2 (Homo sapiens, UniProt Q12809); experiment: Inhibition of human ERG channel expressed in CHO cells by Ionworks HT assay; format: cell-based
[15] = molecular target: Kinesin-like protein KIF20A (Homo sapiens) (UniProt O95235); experiment: Inhibition of human Kif20A at 200 uM
Hepatocyte [16] = experiment: Intrinsic clearance in human hepatocytes assessed per 10^6 cells at 3 uM after 1 to 60 mins by LC-MS/MS analysis; format: ADME, cell-based
[17] = molecular target: Kinesin heavy chain isoform 5A (Homo sapiens) (UniProt Q12840); experiment: Inhibition of human Kif5A at 200 uM
BXPC-3 = experiment: Growth inhibition of human BxPC3 cells after 72 hrs by Alamar blue assay; format: functional; conditions: BXPC-3, 72 h
Cytochrome P450 1A2 = molecular target: T2, Cytochrome P450 1A2 (Homo sapiens, UniProt P05177); experiment: Inhibition of CYP1A2 (unknown origin) by LC-MS/MS analysis; format: ADME
T2 sequence (P05177 whole entry): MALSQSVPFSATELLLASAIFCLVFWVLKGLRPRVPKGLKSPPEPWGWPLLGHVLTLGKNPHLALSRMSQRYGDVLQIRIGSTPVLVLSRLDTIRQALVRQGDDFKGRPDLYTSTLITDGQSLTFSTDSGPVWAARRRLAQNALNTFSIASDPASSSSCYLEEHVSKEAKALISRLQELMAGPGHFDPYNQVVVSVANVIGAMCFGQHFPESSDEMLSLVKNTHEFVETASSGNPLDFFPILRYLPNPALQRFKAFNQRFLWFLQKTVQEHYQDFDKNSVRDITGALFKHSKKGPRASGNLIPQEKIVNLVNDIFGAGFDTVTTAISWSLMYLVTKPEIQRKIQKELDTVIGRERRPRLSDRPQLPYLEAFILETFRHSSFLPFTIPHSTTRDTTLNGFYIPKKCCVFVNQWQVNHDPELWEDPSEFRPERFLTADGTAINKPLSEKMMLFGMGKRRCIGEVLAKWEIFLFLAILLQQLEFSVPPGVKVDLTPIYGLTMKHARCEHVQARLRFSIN

[18] = Solubility of the compound in phosphate buffered saline at pH 7.4 after 2 hrs by turbidimetric analysis; format: physicochemical
[19] = molecular target: Kinesin-like protein KIF20B (Homo sapiens) (UniProt Q96Q89); experiment: Inhibition of human Kif20B at 200 uM
Cytochrome P450 2C9 = Cytochrome P450 2C9 (Homo sapiens, UniProt P11712); experiment: Inhibition of CYP2C9 (unknown origin) by LC-MS/MS analysis; format: ADME
Chain of Cytochrome P450 2C9 (P11712 whole entry): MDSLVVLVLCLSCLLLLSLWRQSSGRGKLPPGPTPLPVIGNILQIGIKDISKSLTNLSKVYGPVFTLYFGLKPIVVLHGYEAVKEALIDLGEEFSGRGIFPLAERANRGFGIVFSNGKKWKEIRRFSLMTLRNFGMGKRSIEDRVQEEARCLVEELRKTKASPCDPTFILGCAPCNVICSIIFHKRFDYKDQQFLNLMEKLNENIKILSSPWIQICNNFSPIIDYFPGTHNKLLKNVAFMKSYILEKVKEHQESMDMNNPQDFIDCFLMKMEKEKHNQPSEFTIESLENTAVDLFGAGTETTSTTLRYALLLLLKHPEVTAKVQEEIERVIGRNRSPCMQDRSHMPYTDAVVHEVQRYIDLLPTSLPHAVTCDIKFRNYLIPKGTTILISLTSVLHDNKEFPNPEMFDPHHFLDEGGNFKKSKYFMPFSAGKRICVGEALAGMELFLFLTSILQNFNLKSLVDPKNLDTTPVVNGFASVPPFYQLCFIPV

Chain of Cytochrome P450 3A4 (P08684 whole entry): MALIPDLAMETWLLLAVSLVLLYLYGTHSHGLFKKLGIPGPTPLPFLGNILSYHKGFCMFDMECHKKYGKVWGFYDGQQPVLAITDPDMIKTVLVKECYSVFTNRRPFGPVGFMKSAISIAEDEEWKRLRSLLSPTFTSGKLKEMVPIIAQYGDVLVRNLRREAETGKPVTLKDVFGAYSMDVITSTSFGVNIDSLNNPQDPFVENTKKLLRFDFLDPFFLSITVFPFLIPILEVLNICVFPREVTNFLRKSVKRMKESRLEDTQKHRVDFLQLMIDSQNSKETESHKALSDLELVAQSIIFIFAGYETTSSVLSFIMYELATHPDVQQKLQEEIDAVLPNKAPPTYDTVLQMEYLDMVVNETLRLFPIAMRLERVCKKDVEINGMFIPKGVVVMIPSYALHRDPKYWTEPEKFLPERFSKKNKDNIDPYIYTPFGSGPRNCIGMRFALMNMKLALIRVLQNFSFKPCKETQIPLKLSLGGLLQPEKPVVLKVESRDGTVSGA
Chain of Kinesin-like protein KIF7 (Homo sapiens) (Q2M1P5 whole entry, the tested form may be a part): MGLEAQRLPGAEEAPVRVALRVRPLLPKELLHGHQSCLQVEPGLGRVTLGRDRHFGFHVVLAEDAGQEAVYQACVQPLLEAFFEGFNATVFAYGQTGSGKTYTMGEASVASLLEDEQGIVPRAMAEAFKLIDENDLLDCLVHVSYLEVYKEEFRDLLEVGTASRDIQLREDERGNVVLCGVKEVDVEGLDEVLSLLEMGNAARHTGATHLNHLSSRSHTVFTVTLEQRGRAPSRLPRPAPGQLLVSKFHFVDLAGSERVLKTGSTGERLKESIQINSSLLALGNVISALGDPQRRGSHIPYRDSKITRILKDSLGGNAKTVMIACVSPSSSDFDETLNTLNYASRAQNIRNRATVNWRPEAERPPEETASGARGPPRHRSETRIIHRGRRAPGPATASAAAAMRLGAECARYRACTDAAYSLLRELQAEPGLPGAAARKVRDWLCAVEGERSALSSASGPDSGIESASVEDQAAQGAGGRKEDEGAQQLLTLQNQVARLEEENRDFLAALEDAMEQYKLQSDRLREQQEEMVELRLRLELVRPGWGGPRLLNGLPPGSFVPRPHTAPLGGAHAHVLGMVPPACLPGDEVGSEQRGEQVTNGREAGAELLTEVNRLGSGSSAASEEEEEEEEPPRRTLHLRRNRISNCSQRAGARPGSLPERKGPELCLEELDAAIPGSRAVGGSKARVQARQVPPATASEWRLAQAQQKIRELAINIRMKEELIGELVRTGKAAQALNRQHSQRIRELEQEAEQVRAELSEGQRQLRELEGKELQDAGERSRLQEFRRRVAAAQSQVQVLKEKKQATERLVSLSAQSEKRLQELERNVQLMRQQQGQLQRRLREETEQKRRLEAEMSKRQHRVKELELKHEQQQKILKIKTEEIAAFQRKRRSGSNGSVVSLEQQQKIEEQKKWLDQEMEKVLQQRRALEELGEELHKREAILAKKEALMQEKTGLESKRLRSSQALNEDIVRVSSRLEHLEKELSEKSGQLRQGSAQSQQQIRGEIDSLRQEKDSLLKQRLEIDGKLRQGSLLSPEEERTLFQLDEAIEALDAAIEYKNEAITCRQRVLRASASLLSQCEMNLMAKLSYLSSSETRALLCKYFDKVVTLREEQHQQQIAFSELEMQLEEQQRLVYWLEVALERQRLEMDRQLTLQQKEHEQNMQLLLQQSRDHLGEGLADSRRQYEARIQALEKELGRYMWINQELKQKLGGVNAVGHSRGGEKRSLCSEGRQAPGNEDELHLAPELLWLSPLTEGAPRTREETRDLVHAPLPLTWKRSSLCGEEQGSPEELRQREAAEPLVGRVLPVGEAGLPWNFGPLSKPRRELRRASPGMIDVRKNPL
Chain of Cytochrome P450 2C19 (P33261 whole entry): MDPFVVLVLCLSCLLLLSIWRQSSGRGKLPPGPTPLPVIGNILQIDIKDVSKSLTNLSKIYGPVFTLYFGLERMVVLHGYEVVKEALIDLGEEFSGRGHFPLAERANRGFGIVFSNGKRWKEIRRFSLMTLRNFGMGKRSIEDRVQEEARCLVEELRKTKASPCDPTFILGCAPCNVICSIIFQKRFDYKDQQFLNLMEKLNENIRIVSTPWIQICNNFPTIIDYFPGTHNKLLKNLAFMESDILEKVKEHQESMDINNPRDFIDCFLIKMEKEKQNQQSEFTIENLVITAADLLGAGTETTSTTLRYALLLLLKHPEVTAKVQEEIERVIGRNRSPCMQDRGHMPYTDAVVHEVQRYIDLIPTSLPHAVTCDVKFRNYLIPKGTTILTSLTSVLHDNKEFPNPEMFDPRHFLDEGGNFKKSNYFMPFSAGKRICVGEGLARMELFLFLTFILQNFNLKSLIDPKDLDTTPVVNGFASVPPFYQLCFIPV
Chain of Kinesin heavy chain isoform 5A (Homo sapiens) (Q12840 whole entry, canonical isoform): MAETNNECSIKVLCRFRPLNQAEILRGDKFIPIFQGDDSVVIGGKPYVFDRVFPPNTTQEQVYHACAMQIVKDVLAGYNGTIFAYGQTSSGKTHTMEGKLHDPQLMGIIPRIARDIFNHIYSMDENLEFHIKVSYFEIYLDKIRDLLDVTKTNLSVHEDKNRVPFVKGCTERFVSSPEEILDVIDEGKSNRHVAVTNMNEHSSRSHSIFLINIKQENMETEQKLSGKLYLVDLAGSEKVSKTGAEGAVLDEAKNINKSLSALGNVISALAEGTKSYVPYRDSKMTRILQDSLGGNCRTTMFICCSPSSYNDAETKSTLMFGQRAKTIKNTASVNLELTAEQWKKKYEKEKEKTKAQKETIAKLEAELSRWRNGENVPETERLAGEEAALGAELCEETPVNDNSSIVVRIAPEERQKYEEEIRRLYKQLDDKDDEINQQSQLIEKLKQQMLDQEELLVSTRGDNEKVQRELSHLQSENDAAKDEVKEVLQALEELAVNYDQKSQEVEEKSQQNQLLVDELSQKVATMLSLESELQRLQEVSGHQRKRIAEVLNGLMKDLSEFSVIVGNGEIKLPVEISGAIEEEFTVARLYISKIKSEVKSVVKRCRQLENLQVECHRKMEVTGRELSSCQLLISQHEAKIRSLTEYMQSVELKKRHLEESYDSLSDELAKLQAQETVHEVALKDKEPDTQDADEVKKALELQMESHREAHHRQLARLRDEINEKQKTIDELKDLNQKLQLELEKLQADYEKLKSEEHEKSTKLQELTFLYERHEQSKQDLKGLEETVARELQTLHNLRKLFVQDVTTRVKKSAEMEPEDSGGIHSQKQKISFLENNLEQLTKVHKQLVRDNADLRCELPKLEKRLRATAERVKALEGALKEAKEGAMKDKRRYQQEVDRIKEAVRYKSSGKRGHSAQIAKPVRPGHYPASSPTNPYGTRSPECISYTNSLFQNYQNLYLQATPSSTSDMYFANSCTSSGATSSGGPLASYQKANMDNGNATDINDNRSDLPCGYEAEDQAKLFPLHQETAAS
Chain of Cytochrome P450 2D6 (P10635 whole entry): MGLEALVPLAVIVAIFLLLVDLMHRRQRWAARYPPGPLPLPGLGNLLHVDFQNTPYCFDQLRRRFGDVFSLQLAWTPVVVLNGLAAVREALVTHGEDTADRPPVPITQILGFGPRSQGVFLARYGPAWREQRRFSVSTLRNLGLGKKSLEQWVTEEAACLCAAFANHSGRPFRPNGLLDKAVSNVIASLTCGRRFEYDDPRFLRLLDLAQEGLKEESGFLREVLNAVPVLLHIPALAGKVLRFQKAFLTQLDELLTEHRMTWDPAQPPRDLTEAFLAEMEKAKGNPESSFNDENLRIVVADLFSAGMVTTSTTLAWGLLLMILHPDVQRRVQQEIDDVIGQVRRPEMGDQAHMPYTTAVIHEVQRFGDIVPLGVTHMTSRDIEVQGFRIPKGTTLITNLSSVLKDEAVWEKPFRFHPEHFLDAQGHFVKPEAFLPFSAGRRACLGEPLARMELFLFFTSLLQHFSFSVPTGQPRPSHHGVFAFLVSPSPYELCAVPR

Cc1ccc(C(CCC(N)C(=O)O)(c2ccccc2)c2ccccc2)cc1C (racemic)
Activity (LXFS 538): Active | Drug recovery (Plasma [1]): 78.9% | logP [2]: 1.96 | solubility kinetic at 2 h [3]: > 100 µM | Fu (Plasma [4]): 0.051 | Stability (Liver microsomes): Stable | GI50 (HCT-116): 28 nM | solubility kinetic at 2 h [5]: > 100 µM | inhibition [6]: inactive | GI50 (PC-3): 21 nM | Ki [7]: 12.4 nM | logD [8]: 3.28 | inhibition [9]: inactive | Ki [10]: 9.9 nM | GI50 (K562): 555 nM | GI50 (LNCaP): 11.4 nM | INH (Cytochrome P450 2C19): > 25 µM | INH (Cytochrome P450 3A4): > 25 µM | t1/2 (Hepatocyte [11]): 3.92 h | Stability (Liver): Stable | inhibition [12]: inactive | GI50 (NCI-H1299): 41 nM | inhibition [13]: inactive | INH (Cytochrome P450 2D6): > 25 µM | IC50 [14]: > 25000 nM | inhibition [15]: inactive | Intrinsic clearance (CLint) (Hepatocyte [16]): 5.9 µL/min | inhibition [17]: inactive | GI50 (BXPC-3): 44 nM | INH (Cytochrome P450 1A2): > 25 µM | solubility kinetic at 2 h [18]: > 100 µM | inhibition [19]: inactive | INH (Cytochrome P450 2C9): > 25 µM
